{"source": "ChEMBL document CHEMBL3997769", "about": "“Discovery and preclinical evaluation of 7-benzyl-N-(substituted)-pyrrolo[3,2-d]pyrimidin-4-amines as single agents with microtubule targeting effects along with triple-acting angiokinase inhibition as antitumor agents” (Bioorg Med Chem, 2017)", "key": {"[1]": {"system": "SF-539", "assay": "Growth inhibition of human SF539 cells incubated for 48 hrs by sulforhodamine B assay", "format": "functional", "settings": "SF-539, 48 h"}, "[2]": {"system": "HCC 2998", "assay": "Growth inhibition of human HCC2998 cells incubated for 48 hrs by sulforhodamine B assay", "format": "functional", "settings": "HCC 2998, 48 h"}, "[3]": {"system": "NCI/ADR-RES", "assay": "Growth inhibition of human NCI/ADR-RES cells incubated for 48 hrs by sulforhodamine B assay", "format": "functional"}, "[4]": {"system": "SF-295", "assay": "Growth inhibition of human SF295 cells incubated for 48 hrs by sulforhodamine B assay", "format": "functional", "settings": "SF-295, 48 h"}, "[5]": {"system": "K562", "assay": "Growth inhibition of human K562 cells incubated for 48 hrs by sulforhodamine B assay", "format": "functional", "settings": "K562, 48 h"}, "[6]": {"system": "NCI-H522", "assay": "Growth inhibition of human NCI-H522 cells incubated for 48 hrs by sulforhodamine B assay", "format": "functional", "settings": "NCI-H522, 48 h"}, "[7]": {"system": "ACHN", "assay": "Growth inhibition of human ACHN cells incubated for 48 hrs by sulforhodamine B assay", "format": "functional"}, "[8]": {"system": "HT-29", "assay": "Growth inhibition of human HT-29 cells incubated for 48 hrs by sulforhodamine B assay", "format": "functional", "settings": "HT-29, 48 h"}, "[9]": {"system": "CAKI-1", "assay": "Growth inhibition of human Caki1 cells incubated for 48 hrs by sulforhodamine B assay", "format": "functional", "settings": "CAKI-1, 48 h"}, "[10]": {"system": "M14", "assay": "Growth inhibition of human M14 cells incubated for 48 hrs by sulforhodamine B assay", "format": "functional", "settings": "M14, 48 h"}, "[11]": {"system": "HeLa", "assay": "Growth inhibition of human HeLa cells measured after 96 hrs by sulforhodamine B assay", "format": "functional, cell-based", "outline": "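Exposed 96 h to varying compound concentrations in 0.5% DMSO. Cell protein measured by sulforhodamine B; IC50 = concentration halving the increase in cell protein versus untreated cultures.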"}, "[12]": {"system": "SK-MEL-5", "assay": "Growth inhibition of human SK-MEL-5 cells incubated for 48 hrs by sulforhodamine B assay", "format": "functional", "settings": "SK-MEL-5, 48 h"}, "[13]": {"system": "HCT-15", "assay": "Growth inhibition of human HCT15 cells incubated for 48 hrs by sulforhodamine B assay", "format": "functional", "settings": "HCT-15, 48 h"}, "[14]": {"system": "SW-620", "assay": "Growth inhibition of human SW620 cells incubated for 48 hrs by sulforhodamine B assay", "format": "functional", "settings": "SW-620, 48 h"}, "[15]": {"system": "OVCAR-3", "assay": "Growth inhibition of human OVCAR3 cells incubated for 48 hrs by sulforhodamine B assay", "format": "functional", "settings": "OVCAR-3, 48 h"}, "[16]": {"system": "4T1", "assay": "Antitumor activity against luciferase/GFP-tagged mouse 4T1 cells implanted in Balb/cJ mouse assessed as reduction in lung metastasis at 50 mg/kg, ip administered three times weekly by fluorescence microscopic method", "format": "functional, organism-based", "outline": "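Orthotopic 4T1-Luc2-GFP allograft in the mammary fat pad of female BALB/cJ mice; IP treatment in 5% Pharmasolve/5% Solutol HS in saline began one week after implantation. At study end, lungs were excised from mice euthanized under isoflurane and imaged with a GFP-filter fluorescence dissecting microscope; GFP-positive metastases per lung counted. n = 9-10.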"}, "[17]": {"system": "A549", "assay": "Growth inhibition of human A549/ATCC cells incubated for 48 hrs by sulforhodamine B assay", "format": "functional", "settings": "A549, 48 h"}, "[18]": {"system": "SNB-19", "assay": "Growth inhibition of human SNB19 cells incubated for 48 hrs by sulforhodamine B assay", "format": "functional", "settings": "SNB-19, 48 h"}, "[19]": {"system": "DU-145", "assay": "Growth inhibition of human DU145 cells incubated for 48 hrs by sulforhodamine B assay", "format": "functional", "settings": "DU-145, 48 h"}, "[20]": {"assay": "Inhibition of bovine brain tubulin assembly preincubated for 15 mins followed by GTP addition measured for 20 mins by spectrophotometric method", "parameters": "species or system Bos taurus"}, "[21]": {"system": "UACC-62", "assay": "Growth inhibition of human UACC62 cells incubated for 48 hrs by sulforhodamine B assay", "format": "functional", "settings": "UACC-62, 48 h"}, "[22]": {"system": "OVCAR-5", "assay": "Growth inhibition of human OVCAR5 cells incubated for 48 hrs by sulforhodamine B assay", "format": "functional", "settings": "OVCAR-5, 48 h"}}, "note": "Active and inactive are the calls of the source. The rule behind the calls is not given here."}
{"smiles": "COc1ccc(N(C)c2nc(C)nc3c(Cc4ccccc4)cn(C)c23)cc1.Cl", "values": [{"measurement": "GI50", "setting": "[1]", "result": 0.0254, "unit": "µM"}, {"measurement": "GI50", "setting": "[2]", "result": 0.0711, "unit": "µM"}, {"measurement": "GI50", "setting": "[3]", "result": 0.0328, "unit": "µM"}, {"measurement": "GI50", "setting": "[4]", "result": 0.0304, "unit": "µM"}, {"measurement": "GI50", "setting": "[5]", "result": 0.0337, "unit": "µM"}, {"measurement": "GI50", "setting": "[6]", "result": 0.0239, "unit": "µM"}, {"measurement": "GI50", "setting": "[7]", "result": 0.172, "unit": "µM"}, {"measurement": "GI50", "setting": "[8]", "result": 0.0351, "unit": "µM"}, {"measurement": "GI50", "setting": "[9]", "result": 0.0566, "unit": "µM"}, {"measurement": "GI50", "setting": "[10]", "result": 0.0295, "unit": "µM"}, {"measurement": "IC50", "setting": "[11]", "result": 0.014, "unit": "µM"}, {"measurement": "GI50", "setting": "[12]", "result": 0.0542, "unit": "µM"}, {"measurement": "GI50", "setting": "[13]", "result": 0.0381, "unit": "µM"}, {"measurement": "GI50", "setting": "[14]", "result": 0.0384, "unit": "µM"}, {"measurement": "GI50", "setting": "[15]", "result": 0.0352, "unit": "µM"}, {"measurement": "Activity", "setting": "[16]", "result": "Active"}, {"measurement": "GI50", "setting": "[17]", "result": 0.044, "unit": "µM"}, {"measurement": "GI50", "setting": "[18]", "result": 0.0547, "unit": "µM"}, {"measurement": "GI50", "setting": "[19]", "result": 0.0444, "unit": "µM"}, {"measurement": "IC50", "setting": "[20]", "result": 0.48, "unit": "µM"}, {"measurement": "GI50", "setting": "[21]", "result": 0.475, "unit": "µM"}, {"measurement": "GI50", "setting": "[22]", "result": 0.269, "unit": "µM"}]}
